Converted amounts (≈) assume the structure as drawn.
Experiments:
[1] = Cytotoxicity against human CL1-0 cells assessed as growth inhibition after 48 hrs by MTS assay; format: functional, cell-based
Outline: (§1)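 Cells seeded in four replicates at 2×10^3 per well in complete RPMI 1640 with drug (0, 0.1, 0.25, 0.5, 0.75 µg/mL in the cell-line panel), 48 h at 37 °C, 5% CO2. Viability read by MTS reagent, absorbance at 490 nm, expressed as percent of untreated control; IC50 taken as concentration giving 50% growth inhibition.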

[2] = system: CL1-0; assay: Effect on CFLAR gene expression in human CL1-0 cells assessed as change in gene expression by RT-PCR relative to control; format: functional
Outline: (§2)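 Real-time quantitative RT-PCR on CL1-0 RNA to validate microarray changes, SYBR Green chemistry with gene-specific primers, GAPDH as internal control; fold change versus untreated control reported as mean ± SD.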

[3] = system: CL1-0; assay: Induction of apoptosis in human CL1-0 cells at 0.75 ug/mL after 24 hrs by propidium iodide and annexin V staining; format: functional
Outline: (§3)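 CL1-0 cells treated with increasing concentrations for 24 h, resuspended in Annexin-binding buffer, stained with Alexa Fluor 488 Annexin V and PI for 15 min at room temperature, analyzed by flow cytometry; single-stain controls set apoptotic and necrotic windows.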

[4] = system: CL1-0; assay: Effect on BCL2L1 gene expression in human CL1-0 cells assessed as change in gene expression by RT-PCR relative to control; format: functional; outline: as §2
[5] = system: CL1-0; assay: Induction of apoptosis in human CL1-0 cells at 0.25 ug/mL after 24 hrs by propidium iodide and annexin V staining; format: functional; outline: as §3
[6] = system: CL1-0; assay: Effect on NFKB1A gene expression in human CL1-0 cells assessed as change in gene expression at 0.5 ug/mL after 24 hrs by DNA microarray relative to control; format: functional
Outline: (§4)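 Total RNA from CL1-0 cells treated 24 h with 0.5 µg/mL drug or untreated; mRNA isolated and run on human DNA microarrays; genes with statistically significant twofold change versus control reported as fold change, mean ± SD.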

[7] = system: CL1-0; assay: Effect on IRAK1 gene expression in human CL1-0 cells assessed as change in gene expression at 0.5 ug/mL after 24 hrs by DNA microarray relative to control; format: functional; outline: as §4
[8] = system: CL1-0; assay: Effect on PDK1 gene expression in human CL1-0 cells assessed as change in gene expression at 0.5 ug/mL after 24 hrs by DNA microarray relative to control; format: functional; outline: as §4
[9] = system: CL1-0; assay: Effect on PRKACA gene expression in human CL1-0 cells assessed as change in gene expression by RT-PCR relative to control; format: functional; outline: as §2
[10] = system: CL1-0; assay: Effect on NFKB1A gene expression in human CL1-0 cells assessed as change in gene expression by RT-PCR relative to control; format: functional; outline: as §2
[11] = system: CL1-0; assay: Effect on CFLAR gene expression in human CL1-0 cells assessed as change in gene expression at 0.5 ug/mL after 24 hrs by DNA microarray relative to control; format: functional; outline: as §4
[12] = system: NCI-H460; assay: Cytotoxicity against human H460 cells assessed as growth inhibition after 48 hrs by MTS assay; format: functional, cell-based; details: NCI-H460, 48 h; outline: as §1
[13] = system: PC-9; assay: Cytotoxicity against human PC9 cells assessed as growth inhibition after 48 hrs by MTS assay; format: functional, cell-based; details: PC-9, 48 h; outline: as §1
[14] = system: CL1-0; assay: Effect on MAP3K14 gene expression in human CL1-0 cells assessed as change in gene expression at 0.5 ug/mL after 24 hrs by DNA microarray relative to control; format: functional; outline: as §4
[15] = system: CL1-0; assay: Effect on PPP3CA gene expression in human CL1-0 cells assessed as change in gene expression by RT-PCR relative to control; format: functional; outline: as §2
[16] = system: A549; assay: Cytotoxicity against human A549 cells assessed as growth inhibition after 48 hrs by MTS assay; format: functional, cell-based; details: A549, 48 h; outline: as §1
[17] = system: CL1-0; assay: Effect on AKT3 gene expression in human CL1-0 cells assessed as change in gene expression by RT-PCR relative to control; format: functional; outline: as §2
[18] = system: CL1-0; assay: Effect on AKT3 gene expression in human CL1-0 cells assessed as change in gene expression at 0.5 ug/mL after 24 hrs by DNA microarray relative to control; format: functional; outline: as §4
[19] = system: CL1-0; assay: Effect on PIK3CD gene expression in human CL1-0 cells assessed as change in gene expression at 0.5 ug/mL after 24 hrs by DNA microarray relative to control; format: functional; outline: as §4
[20] = system: CL1-0; assay: Effect on TNFRSF10B gene expression in human CL1-0 cells assessed as change in gene expression by RT-PCR relative to control; format: functional
Outline: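 Microarray hits validated by real-time quantitative RT-PCR with SYBR Green chemistry and gene-specific primers; GAPDH used as internal control; fold change versus untreated control as mean ± SD.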

[21] = system: CL1-0; assay: Effect on PDK1 gene expression in human CL1-0 cells assessed as change in gene expression by RT-PCR relative to control; format: functional; outline: as §2
[22] = system: CL1-0; assay: Effect on TNFRSF10B gene expression in human CL1-0 cells assessed as change in gene expression at 0.5 ug/mL after 24 hrs by DNA microarray relative to control; format: functional
Outline: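 Total RNA extracted from treated or untreated CL1-0 cells, mRNA isolated, hybridized to human DNA microarray; genes scored by statistically significant twofold expression difference versus untreated control; fold change given as mean ± SD.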

[23] = system: CL1-0; assay: Effect on PIK3CD gene expression in human CL1-0 cells assessed as change in gene expression by RT-PCR relative to control; format: functional; outline: as §2
[24] = system: CL1-0; assay: Effect on BCL2L1 gene expression in human CL1-0 cells assessed as change in gene expression at 0.5 ug/mL after 24 hrs by DNA microarray relative to control; format: functional; outline: as §4
[25] = system: CL1-0; assay: Effect on IRAK1 gene expression in human CL1-0 cells assessed as change in gene expression by RT-PCR relative to control; format: functional; outline: as §2
[26] = system: CL1-0; assay: Effect on MAP3K14 gene expression in human CL1-0 cells assessed as change in gene expression by RT-PCR relative to control; format: functional; outline: as §2
[27] = system: CL1-0; assay: Induction of apoptosis in human CL1-0 cells at 0.5 ug/mL after 24 hrs by propidium iodide and annexin V staining; format: functional; outline: as §3
[28] = Cytotoxicity against human CL1-5 cells assessed as growth inhibition after 48 hrs by MTS assay; format: functional, cell-based; details: CL1-5, 48 h; outline: as §1
[29] = system: CL1-0; assay: Effect on PRKACA gene expression in human CL1-0 cells assessed as change in gene expression at 0.5 ug/mL after 24 hrs by DNA microarray relative to control; format: functional; outline: as §4
[30] = system: CL1-0; assay: Effect on PPP3CA gene expression in human CL1-0 cells assessed as change in gene expression at 0.5 ug/mL after 24 hrs by DNA microarray relative to control; format: functional; outline: as §4
[31] = Homo sapiens, CL1-0, 48 h, read-out: IC50

With `COc1ccc2c(CN3CCC(CO)CC3)cc3cc4c(cc3c2c1)OCO4.Cl` the IC50 [1, 31] was 0.44 µg/mL and the IC50 ([1]; cl1-0) was “Dose-dependent effect”.
In the case of `COc1ccc2c(CN3CCN(CCO)CC3)cc3cc4c(cc3c2c1)OCO4`, the IC50 [1, 31] is reported as > 2 µg/mL.
In the case of `COc1ccc2c(CN3CCN(c4ccc(Cl)cc4)CC3)cc3cc4c(cc3c2c1)OCO4`, the IC50 [1, 31] is reported as > 2 µg/mL.
With `COc1ccc2c(CN3CCC(CCO)CC3)cc3cc4c(cc3c2c1)OCO4.Cl` the IC50 [1, 31] was 0.46 µg/mL and the IC50 ([1]; cl1-0) was “Dose-dependent effect”.
For `COc1ccc2c(CNCCCCCCO)cc3cc4c(cc3c2c1)OCO4`, the IC50 [1, 31] was > 2 µg/mL.
For `COc1ccc2c(CN3CCC(CCO)CC3)cc3cc4c(cc3c2c1)OCO4`, the IC50 [1, 31] was 0.37 µg/mL (≈ 0.94 µM) and the IC50 ([1]; cl1-0) was “Dose-dependent effect”.
In the case of `COc1ccc2c(CN3CCN(c4ccc(O)cc4)CC3)cc3cc4c(cc3c2c1)OCO4`, the IC50 [1, 31] is reported as > 2 µg/mL.
In the case of `COc1ccc2c(CN3CCC(C(=O)O)CC3)cc3cc4c(cc3c2c1)OCO4`, the IC50 [1, 31] is reported as > 2 µg/mL.
In the case of `COc1ccc2c(CN3CCC(CO)CC3)cc3cc4c(cc3c2c1)OCO4`, the “fold change (FC)” value [2] is reported as 2.8, the Activity [3] is reported as 11.03% and the “fold change (FC)” value [4] is reported as 1.83. For the same compound, the Activity [5] was 5.96%, the “fold change (FC)” value [6] was 2.23 and the “fold change (FC)” value [7] was 2.1. The “fold change (FC)” value [8] was 0.26, the “fold change (FC)” value [9] was 1.39 and the “fold change (FC)” value [10] was 6.8. The “fold change (FC)” value [11] was 3.01, the IC50 [12] was 0.2 µg/mL (≈ 0.527 µM) and the IC50 [13] was 0.2 µg/mL (≈ 0.527 µM). For the same compound, the “fold change (FC)” value [14] was 2.25, the “fold change (FC)” value [15] was 5.31 and the IC50 [16] was 0.2 µg/mL (≈ 0.527 µM). For the same compound, the “fold change (FC)” value [17] was 1.61, the “fold change (FC)” value [18] was 0.48 and the “fold change (FC)” value [19] was 2.03. The “fold change (FC)” value [20] was 1.71, the “fold change (FC)” value [21] was 0.56 and the “fold change (FC)” value [22] was 2.53. For the same compound, the “fold change (FC)” value [23] was 1.69, the IC50 [1, 31] was 0.81 µg/mL (≈ 2.13 µM) and the IC50 ([1]; cl1-0) was “Dose-dependent effect”. The “fold change (FC)” value [24] was 2.7, the “fold change (FC)” value [25] was 2.23 and the “fold change (FC)” value [26] was 2.94. For the same compound, the Activity [27] was 9.56%, the IC50 [28] was 0.2 µg/mL (≈ 0.527 µM) and the “fold change (FC)” value [29] was 5.38. For the same compound, the “fold change (FC)” value [30] was 2.53.
In the case of `COc1ccc2c(CNCCCCCC(=O)O)cc3cc4c(cc3c2c1)OCO4`, the IC50 [1, 31] is reported as > 2 µg/mL.

Reference: ChEMBL document CHEMBL1153963, “Phenanthrene-based tylophorine-1 (PBT-1) inhibits lung cancer cell growth through the Akt and NF-kappaB pathways” (J Med Chem, 2009)
